The source made the active and inactive calls. No cut-off for these calls is given here. Residues, ends and D or L forms follow the SMILES beside them.
Tests used:
[1] = Chemical stability assessed as compound remaining after proteolytic cleavage after 2 hrs in presence of chymotrypsin; format: physicochemical; settings: read-out: Stability
Procedure, shortened: (§1)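 Each peptide at 0.76 mg/mL was incubated in PBS with 0.1 mg/mL chymotrypsin. Intact-peptide peak area was compared with an equivalent sample incubated in PBS alone.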

[2] = Chemical stability assessed as compound remaining after proteolytic cleavage after 20 hrs in presence of chymotrypsin; format: physicochemical; settings: read-out: Stability; procedure, shortened: as §1
[3] = Inhibition of amyloid beta (1 to 40) fibril formation by thioflavin T fluorescent dye assay
Procedure, shortened: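 Aβ1-40 fractions were dissolved in 30 mM Tris/HCl pH 7.4 at 20 °C, with or without a 10-fold molar excess of inhibitor. Aliquots taken at 0.5, 1.5, 6, 8, 15 and 24 h went into ThT in 50 mM Tris/HCl pH 8.0. Fluorescence was read at 485 nm (excitation 450 nm) at 20 °C. Percent inhibition is relative to the parent pentapeptide. Three experiments, each sample in triplicate.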

[4] = Inhibition of amyloid beta (1 to 40) aggregation assessed as inhibition of protofbril formation
Procedure, shortened: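 Lyophilised Aβ1-40 was incubated in 30 mM Tris/HCl pH 7.4 at 20 °C, with or without a 10-fold molar excess of inhibitor. Aliquots taken at 30 min and 24 h were frozen, lyophilised, gold sputter-coated and imaged by scanning electron microscopy for protofibrils.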

Row | Compound | remaining at 2 h [1] [%] | remaining at 20 h [2] [%] | Activity [3] | Activity [4]
1 | Ac-LPFFD-NH2 | 12 |  |  | 
2 | CC(=O)N[C@@H](CC(C)C)C(=O)N1C[C@@H](c2ccccc2)[C@@H]1C(=O)N[C@@H](Cc1ccccc1)C(=O)N[C@@H](Cc1ccccc1)C(=O)N[C@@H](CC(=O)O)C(N)=O (HELM PEPTIDE1{[ac].L.[O=C([C@H]1[C@H](c2ccccc2)CN1[*:1])[*:2]].F.F.D.[am]}$$$$V2.0) | 35 | 15 |  | 
3 | CC(=O)N[C@@H](CC(C)C)C(=O)N1CCC[C@H]1CS(=O)(=O)N[C@@H](Cc1ccccc1)C(=O)N[C@@H](Cc1ccccc1)C(=O)N[C@@H](CC(=O)O)C(N)=O | 35 | 15 |  | 
4 | Ac-LPFFDLPFFD-NH2 | 22 |  | Active | 

Other lines, results leading:

Row | remaining at 2 h [1] [%] | remaining at 20 h [2] [%] | Activity [3] | Activity [4] | Compound
5 | 35 | 15 |  |  | CC(=O)N[C@@H](CC(C)C)C(=O)N1CCC[C@H]1CC(=O)N[C@@H](Cc1ccccc1)C(=O)N[C@@H](Cc1ccccc1)C(=O)N[C@@H](CC(=O)O)C(N)=O (HELM PEPTIDE1{[ac].L.[O=C(C[C@@H]1CCCN1[*:1])[*:2]].F.F.D.[am]}$$$$V2.0)
6 | 70 | 55 | Active | Active | CC(C)C[C@H](NS(=O)(=O)CCN(C)C)C(=O)N1CCC[C@H]1C(=O)N[C@@H](Cc1ccccc1)C(=O)N[C@@H](Cc1ccccc1)C(=O)N[C@@H](CC(=O)O)C(N)=O (HELM PEPTIDE1{[CN(C)CCS(=O)(=O)[*:2]].L.P.F.F.D.[am]}$$$$V2.0)
7 | 35 | 15 | Active |  | CC(=O)N[C@@H](CC(C)C)C(=O)N1CC[C@H]1C(=O)N[C@@H](Cc1ccccc1)C(=O)N[C@@H](Cc1ccccc1)C(=O)N[C@@H](CC(=O)O)C(N)=O (HELM PEPTIDE1{[ac].L.[O=C([C@@H]1CCN1[*:1])[*:2]].F.F.D.[am]}$$$$V2.0)
